Laboratory results as given in ChEMBL document CHEMBL1629686, “Substrate selectivity and a novel role in inhibitor discrimination by residue 237 in the KPC-2 beta-lactamase” (Antimicrob Agents Chemother, 2010).
Values after ≈ are worked out from the molar mass of the structure shown.

Columns and labels:
[1] = system: Escherichia coli; assay: Antimicrobial activity against Escherichia coli DH10B harboring beta-lactamase KPC-2 T237K mutant by agar dilution method; assay type: functional; conditions: K-12 DH10B
Procedure, shortened: (§1)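 LB agar dilution MICs followed CLSI criteria, with inocula applied by Steers replicator. […] Piperacillin-tazobactam was tested at an 8:1 ratio. Wild-type and mutant blaKPC-2 were carried on pBC SK(+), or wild type on pBR322-catI, in E. coli DH10B.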

[2] = system: Escherichia coli; assay: Antimicrobial activity against Escherichia coli DH10B harboring beta-lactamase KPC-2 T237G mutant by agar dilution method; assay type: functional; conditions: K-12 DH10B; procedure, shortened: as §1
[3] = system: Escherichia coli; assay: Antimicrobial activity against Escherichia coli DH10B by agar dilution method; assay type: functional; conditions: K-12 DH10B; procedure, shortened: as §1
[4] = system: Escherichia coli; assay: Antimicrobial activity against Escherichia coli DH10B harboring beta-lactamase KPC-2 T237W mutant by agar dilution method; assay type: functional; conditions: K-12 DH10B; procedure, shortened: as §1
[5] = system: Klebsiella pneumoniae; assay: Selectivity index, Ratio of Kcat/Km for Klebsiella pneumoniae 1534 beta-lactamase KPC-2 T237S mutant to ratio of Kcat/Km for Klebsiella pneumoniae 1534 beta-lactamase KPC-2 by spectrophotometric analysis
Procedure, shortened: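 Kinetics used purified enzymes in 10 mM PBS, pH 7.4, room temperature, with 10 nM enzyme and substrate in excess. Km and Vmax came from a Michaelis-Menten fit. kcat/Km of the variant was compared with wild type as ΔΔG = −RT ln of the kcat/Km ratio.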

[6] = system: Escherichia coli; assay: Antimicrobial activity against Escherichia coli DH10B harboring plasmid pBR322-catI carrying beta-lactamase KPC-2 by agar dilution method; assay type: functional; conditions: K-12 DH10B; procedure, shortened: as §1
[7] = system: Escherichia coli; assay: Antimicrobial activity against Escherichia coli DH10B harboring beta-lactamase KPC-2 T237Q mutant by agar dilution method; assay type: functional; conditions: K-12 DH10B; procedure, shortened: as §1
[8] = system: Escherichia coli; assay: Antimicrobial activity against Escherichia coli DH10B harboring beta-lactamase KPC-2 T237S mutant by agar dilution method; assay type: functional; conditions: K-12 DH10B; procedure, shortened: as §1
[9] = system: Escherichia coli; assay: Antimicrobial activity against Escherichia coli DH10B harboring beta-lactamase KPC-2 T237D mutant by agar dilution method; assay type: functional; conditions: K-12 DH10B; procedure, shortened: as §1
[10] = system: Escherichia coli; assay: Antimicrobial activity against Escherichia coli DH10B harboring beta-lactamase KPC-2 T237E mutant by agar dilution method; assay type: functional; conditions: K-12 DH10B; procedure, shortened: as §1
[11] = system: Escherichia coli; assay: Antimicrobial activity against Escherichia coli DH10B harboring beta-lactamase KPC-2 T237R mutant by agar dilution method; assay type: functional; conditions: K-12 DH10B; procedure, shortened: as §1
[12] = system: Escherichia coli; assay: Antimicrobial activity against Escherichia coli DH10B harboring beta-lactamase KPC-2 T237H mutant by agar dilution method; assay type: functional; conditions: K-12 DH10B; procedure, shortened: as §1
[13] = system: Escherichia coli; assay: Antimicrobial activity against Escherichia coli DH10B harboring plasmid pBC SK(+) carrying wild type beta-lactamase KPC-2 by agar dilution method; assay type: functional; conditions: K-12 DH10B; procedure, shortened: as §1
[14] = system: Klebsiella pneumoniae; assay: Activity of Klebsiella pneumoniae 1534 beta-lactamase KPC-2 T237A mutant by spectrophotometric analysis
Procedure, shortened: (§2)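 Purified KPC-2 variant enzymes (periplasmic lysate from E. coli, preparative isoelectric focusing). Hydrolysis followed by diode-array spectrophotometry in 10 mM PBS, pH 7.4, room temperature. Enzyme at 10 nM with substrate in molar excess for pseudo-first-order conditions. Vmax and Km came from a nonlinear least-squares Michaelis-Menten fit.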

[15] = system: Escherichia coli; assay: Antimicrobial activity against Escherichia coli DH10B harboring beta-lactamase KPC-2 T237N mutant by agar dilution method; assay type: functional; conditions: K-12 DH10B; procedure, shortened: as §1
[16] = system: Escherichia coli; assay: Antimicrobial activity against Escherichia coli DH10B harboring beta-lactamase KPC-2 T237F mutant by agar dilution method; assay type: functional; conditions: K-12 DH10B; procedure, shortened: as §1
[17] = system: Escherichia coli; assay: Antimicrobial activity against Escherichia coli DH10B harboring plasmid […] by agar dilution method; assay type: functional; conditions: K-12 DH10B; procedure, shortened: as §1
[18] = system: Klebsiella pneumoniae; assay: Activity of Klebsiella pneumoniae 1534 beta-lactamase KPC-2 T237S mutant by spectrophotometric analysis; procedure, shortened: as §2
[19] = system: Escherichia coli; assay: Antimicrobial activity against Escherichia coli DH10B harboring beta-lactamase KPC-2 T237Y mutant by agar dilution method; assay type: functional; conditions: K-12 DH10B; procedure, shortened: as §1
[20] = system: Escherichia coli; assay: Antimicrobial activity against Escherichia coli DH10B harboring beta-lactamase KPC-2 T237L mutant by agar dilution method; assay type: functional; conditions: K-12 DH10B; procedure, shortened: as §1
[21] = system: Escherichia coli; assay: Antimicrobial activity against Escherichia coli DH10B harboring beta-lactamase KPC-2 T237A mutant by agar dilution method; assay type: functional; conditions: K-12 DH10B; procedure, shortened: as §1
[22] = system: Klebsiella pneumoniae; assay: Ratio of Kcat/Km for Klebsiella pneumoniae 1534 beta-lactamase KPC-2 T237A mutant by spectrophotometric analysis; procedure, shortened: as §2
[23] = system: Escherichia coli; assay: Antimicrobial activity against Escherichia coli DH10B harboring beta-lactamase KPC-2 T237C mutant by agar dilution method; assay type: functional; conditions: K-12 DH10B; procedure, shortened: as §1
[24] = system: Escherichia coli; assay: Antimicrobial activity against Escherichia coli DH10B harboring beta-lactamase KPC-2 T237M mutant by agar dilution method; assay type: functional; conditions: K-12 DH10B; procedure, shortened: as §1
[25] = system: Klebsiella pneumoniae; assay: Ratio of Kcat/Km for Klebsiella pneumoniae 1534 beta-lactamase KPC-2 T237S mutant by spectrophotometric analysis; procedure, shortened: as §2
[26] = system: Escherichia coli; assay: Antimicrobial activity against Escherichia coli DH10B harboring beta-lactamase KPC-2 T237V mutant by agar dilution method; assay type: functional; conditions: K-12 DH10B; procedure, shortened: as §1
[27] = system: Escherichia coli; assay: Antimicrobial activity against Escherichia coli DH10B harboring beta-lactamase KPC-2 T237P mutant by agar dilution method; assay type: functional; conditions: K-12 DH10B; procedure, shortened: as §1
[28] = system: Escherichia coli; assay: Antimicrobial activity against Escherichia coli DH10B harboring beta-lactamase KPC-2 T237I mutant by agar dilution method; assay type: functional; conditions: K-12 DH10B; procedure, shortened: as §1
[29] = system: Klebsiella pneumoniae; assay: Antimicrobial activity against Klebsiella pneumoniae 1534 expressing beta-lactamase KPC-2 by agar dilution method; assay type: functional
Procedure, shortened: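 MICs were determined by LB agar dilution following CLSI criteria, with a Steers replicator. […] Piperacillin-tazobactam was kept at an 8:1 ratio.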

[30] = Inhibition of Klebsiella pneumoniae 1534 beta-lactamase KPC-2 T237S mutant by competitive assay
Procedure, shortened: (§3)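 Direct competition assay at steady state with purified enzyme at 10 nM. Inhibitor was varied from 5 μM to 5 mM, with nitrocefin 100 μM final as reporter substrate. 1/v0 was plotted against [I], and Ki(observed) was taken as y-intercept divided by slope. This was corrected by 1 + [S]/Km(nitrocefin).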

[31] = Inhibition of Klebsiella pneumoniae 1534 beta-lactamase KPC-2 T237A mutant by competitive assay; procedure, shortened: as §3
[32] = system: Klebsiella pneumoniae; assay: Ratio of Ki for Klebsiella pneumoniae 1534 beta-lactamase KPC-2 T237A mutant to Ki for wild type Klebsiella pneumoniae beta-lactamase KPC-2 by competitive assay
[33] = system: Klebsiella pneumoniae; assay: Ratio of Ki for Klebsiella pneumoniae 1534 beta-lactamase KPC-2 T237S mutant to Ki for Klebsiella pneumoniae wild type beta-lactamase KPC-2 by competitive assay; procedure, shortened: as §3

SMILES	MIC [1] [µg/mL]	MIC [2] [µg/mL]	MIC [3] [µg/mL]	MIC [4] [µg/mL]	MIC [6] [µg/mL]	MIC [7] [µg/mL]	MIC [8] [µg/mL]	MIC [9] [µg/mL]	MIC [10] [µg/mL]	MIC [11] [µg/mL]	MIC [12] [µg/mL]	MIC [13] [µg/mL]	MIC [15] [µg/mL]	MIC [16] [µg/mL]	MIC [17] [µg/mL]	MIC [19] [µg/mL]	MIC [20] [µg/mL]	MIC [21] [µg/mL]	MIC [23] [µg/mL]	MIC [24] [µg/mL]	further results
CC(=O)OCC1=C(C(=O)O)N2C(=O)[C@@H](NC(=O)Cc3cccs3)[C@H]2SC1 [CEPHALOTHIN]	4 (≈ 10.1 µM)	4 (≈ 10.1 µM)	4 (≈ 10.1 µM)	32 (≈ 80.7 µM)	512 (≈ 1290 µM)	16 (≈ 40.4 µM)	256 (≈ 646 µM)	4 (≈ 10.1 µM)	4 (≈ 10.1 µM)	4 (≈ 10.1 µM)	16 (≈ 40.4 µM)	256 (≈ 646 µM)	4 (≈ 10.1 µM)	4 (≈ 10.1 µM)	4 (≈ 10.1 µM)	16 (≈ 40.4 µM)	8 (≈ 20.2 µM)	32 (≈ 80.7 µM)	4 (≈ 10.1 µM)	16 (≈ 40.4 µM)	fold change (FC) [5]: 2.7; Km [14]: 30 µM; kcat [14]: 26 s⁻¹; Km [18]: 18 µM; kcat [18]: 65 s⁻¹; kcat/Km [22]: 900000 M⁻¹ s⁻¹; kcat/Km [25]: 3.6e+06 M⁻¹ s⁻¹; MIC [26]: 8 µg/mL (≈ 20.2 µM); MIC [27]: 2 µg/mL (≈ 5.04 µM); MIC [28]: 4 µg/mL (≈ 10.1 µM); MIC [29]: 1020 µg/mL (≈ 2580 µM)
O=C(O)[C@H]1/C(=C/CO)O[C@@H]2CC(=O)N21 [CLAVULANIC ACID]	–	–	–	–	–	–	–	–	–	–	–	–	–	–	–	–	–	–	–	–	Ki [30]: 13 µM; Ki [31]: 55 µM; fold change (FC) [32]: 5; fold change (FC) [33]: 1.7
C[C@@H](O)[C@H]1C(=O)N2C(C(=O)O)=C(S[C@@H]3CN[C@H](CNS(N)(=O)=O)C3)[C@H](C)[C@H]12 [DORIPENEM]	0.06 (≈ 0.143 µM)	0.06 (≈ 0.143 µM)	0.06 (≈ 0.143 µM)	0.06 (≈ 0.143 µM)	4 (≈ 9.51 µM)	0.06 (≈ 0.143 µM)	0.25 (≈ 0.595 µM)	0.06 (≈ 0.143 µM)	0.06 (≈ 0.143 µM)	0.06 (≈ 0.143 µM)	0.06 (≈ 0.143 µM)	0.25 (≈ 0.595 µM)	0.06 (≈ 0.143 µM)	0.06 (≈ 0.143 µM)	0.06 (≈ 0.143 µM)	0.06 (≈ 0.143 µM)	0.06 (≈ 0.143 µM)	0.06 (≈ 0.143 µM)	0.06 (≈ 0.143 µM)	0.06 (≈ 0.143 µM)	MIC [26]: 0.06 µg/mL (≈ 0.143 µM); MIC [27]: 0.06 µg/mL (≈ 0.143 µM); MIC [28]: 0.06 µg/mL (≈ 0.143 µM); MIC [29]: 4 µg/mL (≈ 9.51 µM)
